Experiments:
[1] = biological target: Interleukin-1 receptor-associated kinase 3 (Homo sapiens) (UniProt Q9Y616); experiment: Binding affinity to wild-type human partial length IRAK3 (V147 to E596 residues) expressed in Escherichia coli BL21 at 1 uM by Kinomescan method relative to control
[2] = biological target: Protein-tyrosine kinase 6 (Homo sapiens) (UniProt Q13882); experiment: Binding affinity to wild-type human partial length BRK (L166 to T451 residues) expressed in Escherichia coli BL21 at 1 uM by Kinomescan method relative to control
Protein-tyrosine kinase 6 (Homo sapiens), sequence (Q13882 whole entry, looked up, the tested form may be a part): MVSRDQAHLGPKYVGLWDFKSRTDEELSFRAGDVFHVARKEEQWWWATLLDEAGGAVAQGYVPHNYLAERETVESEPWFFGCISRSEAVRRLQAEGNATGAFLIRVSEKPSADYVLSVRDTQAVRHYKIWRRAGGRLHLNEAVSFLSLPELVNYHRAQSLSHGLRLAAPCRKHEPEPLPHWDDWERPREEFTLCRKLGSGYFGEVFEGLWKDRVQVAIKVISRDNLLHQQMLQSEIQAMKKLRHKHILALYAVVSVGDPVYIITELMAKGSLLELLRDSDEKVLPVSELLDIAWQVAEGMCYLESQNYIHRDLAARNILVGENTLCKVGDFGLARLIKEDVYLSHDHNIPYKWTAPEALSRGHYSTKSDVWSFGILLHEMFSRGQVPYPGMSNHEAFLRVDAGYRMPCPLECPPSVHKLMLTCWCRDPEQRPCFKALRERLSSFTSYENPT

[3] = system: Serine/threonine-protein kinase B-raf (Homo sapiens), P15056 [V600E]; experiment: Binding affinity to human partial length BRAF V600E mutant (S429 to E741 residues) expressed in HEK293 cells at 1 uM by Kinomescan method relative to control; type: cell-based
[4] = biological target: Mitogen-activated protein kinase 12 (Homo sapiens) (UniProt P53778); experiment: Binding affinity to wild-type human full length p38-gamma (M1 to L367 residues) expressed in HEK293 cells at 1 uM by Kinomescan method relative to control; type: cell-based
Outline: (§1)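 Kinome-wide competition binding panel run by an outside provider, with each compound tested at a single concentration. Activity is read against the kinase panel.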

[5] = biological target: Dual specificity tyrosine-phosphorylation-regulated kinase 1B (Homo sapiens) (UniProt Q9Y463); experiment: Binding affinity to wild-type human full length DYRK1B (M1 to S629 residues) expressed in Escherichia coli BL21 at 1 uM by Kinomescan method relative to control
Dual specificity tyrosine-phosphorylation-regulated kinase 1B (Homo sapiens), sequence (Q9Y463 whole entry, looked up, the tested form may be a part): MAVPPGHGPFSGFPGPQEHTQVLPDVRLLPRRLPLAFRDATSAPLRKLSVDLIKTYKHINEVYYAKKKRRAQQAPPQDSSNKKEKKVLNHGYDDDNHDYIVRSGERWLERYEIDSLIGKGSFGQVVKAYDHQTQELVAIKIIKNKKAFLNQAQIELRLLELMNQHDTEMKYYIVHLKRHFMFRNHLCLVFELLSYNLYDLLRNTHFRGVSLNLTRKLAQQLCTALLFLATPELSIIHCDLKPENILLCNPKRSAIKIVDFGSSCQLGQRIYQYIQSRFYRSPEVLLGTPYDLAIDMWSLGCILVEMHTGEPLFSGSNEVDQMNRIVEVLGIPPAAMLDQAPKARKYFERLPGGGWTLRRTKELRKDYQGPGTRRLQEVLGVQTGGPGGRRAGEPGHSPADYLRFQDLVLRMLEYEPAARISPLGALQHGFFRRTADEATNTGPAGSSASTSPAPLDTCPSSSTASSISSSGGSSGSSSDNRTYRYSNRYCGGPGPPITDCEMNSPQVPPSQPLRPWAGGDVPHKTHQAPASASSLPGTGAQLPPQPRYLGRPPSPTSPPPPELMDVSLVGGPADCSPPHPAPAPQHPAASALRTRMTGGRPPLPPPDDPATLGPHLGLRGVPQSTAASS
Outline: (§2)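 Run as one kinome-wide competition binding panel with each compound at a single fixed concentration. Results were plotted as a kinome-wide selectivity map.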

[6] = system: Tyrosine-protein kinase ABL1 (Homo sapiens), P00519 [H396P]; experiment: Binding affinity to human non-phosphorylated ABL1 H396P mutant (S229 to K512 residues) expressed in HEK293 cells at 1 uM by Kinomescan method relative to control; type: cell-based
[7] = biological target: SRSF protein kinase 3 (Homo sapiens) (UniProt Q9UPE1); experiment: Binding affinity to wild-type human partial length SRPK3 (P41 to P567 residues) expressed in Escherichia coli BL21 at 1 uM by Kinomescan method relative to control
[8] = biological target: Serine/threonine-protein kinase Nek10 (Homo sapiens) (UniProt Q6ZWH5); experiment: Binding affinity to wild-type human partial length NEK10 (L488 to R809 residues) expressed in HEK293 cells at 1 uM by Kinomescan method relative to control; type: cell-based
[9] = biological target: Serine/threonine-protein kinase MRCK beta (Homo sapiens) (UniProt Q9Y5S2); experiment: Binding affinity to wild-type human partial length MRCKB (L56 to S417 residues) expressed in Escherichia coli BL21 at 1 uM by Kinomescan method relative to control
[10] = system: Leucine-rich repeat serine/threonine-protein kinase 2 (Homo sapiens), Q5S007 [G2019S]; experiment: Binding affinity to human partial length LRRK2 G2019S mutant (H970 to E2527 residues) expressed in HEK293 cells at 1 uM by Kinomescan method relative to control; type: cell-based
Aurora kinase B = Aurora kinase B (Homo sapiens, UniProt Q96GD4); experiment: Binding affinity to wild-type human partial length AURKB (D25 to A303 residues) expressed in HEK293 cells at 1 uM by Kinomescan method relative to control; type: cell-based
Aurora kinase B, sequence (Q96GD4 whole entry, the tested form may be a part): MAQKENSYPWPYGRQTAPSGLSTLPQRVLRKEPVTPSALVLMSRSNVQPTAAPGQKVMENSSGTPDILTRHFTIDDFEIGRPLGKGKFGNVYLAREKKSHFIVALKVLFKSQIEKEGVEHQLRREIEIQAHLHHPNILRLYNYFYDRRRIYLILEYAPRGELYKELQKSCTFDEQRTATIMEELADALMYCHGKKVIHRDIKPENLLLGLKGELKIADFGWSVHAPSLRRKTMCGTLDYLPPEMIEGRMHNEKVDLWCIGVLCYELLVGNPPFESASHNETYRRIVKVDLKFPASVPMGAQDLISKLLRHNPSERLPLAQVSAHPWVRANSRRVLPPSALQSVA

[11] = biological target: Tyrosine-protein kinase Mer (Homo sapiens) (UniProt Q12866); experiment: Binding affinity to wild-type human partial length MERTK (R557 to L884 residues) expressed in Escherichia coli BL21 at 1 uM by Kinomescan method relative to control
[12] = biological target: Serine/threonine-protein kinase VRK2 (Homo sapiens) (UniProt Q86Y07); experiment: Binding affinity to wild-type human partial length VRK2 (M1 to T336 residues) expressed in HEK293 cells at 1 uM by Kinomescan method relative to control; type: cell-based
[13] = biological target: G protein-coupled receptor kinase 3 (Homo sapiens) (UniProt P35626); experiment: Binding affinity to wild-type human full length GRK3 (M1 to L688 residues) expressed in HEK293 cells at 1 uM by Kinomescan method relative to control; type: cell-based; outline: as §2
[14] = biological target: Tyrosine-protein kinase Srms (Homo sapiens) (UniProt Q9H3Y6); experiment: Binding affinity to wild-type human partial length SRMS (L208 to P488 residues) expressed in HEK293 cells at 1 uM by Kinomescan method relative to control; type: cell-based
Tyrosine-protein kinase Srms (Homo sapiens), sequence (Q9H3Y6 whole entry, the tested form may be a part): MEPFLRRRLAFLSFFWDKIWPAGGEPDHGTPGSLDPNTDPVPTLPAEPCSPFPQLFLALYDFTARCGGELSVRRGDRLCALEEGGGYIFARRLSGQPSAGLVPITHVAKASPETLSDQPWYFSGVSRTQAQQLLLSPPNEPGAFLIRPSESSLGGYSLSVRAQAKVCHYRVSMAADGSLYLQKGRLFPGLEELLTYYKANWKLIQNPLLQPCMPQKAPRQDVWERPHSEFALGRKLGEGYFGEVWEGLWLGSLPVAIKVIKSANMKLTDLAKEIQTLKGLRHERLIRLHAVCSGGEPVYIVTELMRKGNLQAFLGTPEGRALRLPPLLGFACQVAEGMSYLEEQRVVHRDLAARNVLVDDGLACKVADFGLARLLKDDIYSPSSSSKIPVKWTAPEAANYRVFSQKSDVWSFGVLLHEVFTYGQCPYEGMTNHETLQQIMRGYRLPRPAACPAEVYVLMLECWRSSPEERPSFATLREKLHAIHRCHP

[15] = biological target: Serine/threonine-protein kinase 3 (Homo sapiens) (UniProt Q13188); experiment: Binding affinity to wild-type human partial length MST2 (D17 to E318 residues) expressed in Escherichia coli BL21 at 1 uM by Kinomescan method relative to control
Serine/threonine-protein kinase 3 (Homo sapiens), sequence (Q13188 whole entry, the tested form may be a part): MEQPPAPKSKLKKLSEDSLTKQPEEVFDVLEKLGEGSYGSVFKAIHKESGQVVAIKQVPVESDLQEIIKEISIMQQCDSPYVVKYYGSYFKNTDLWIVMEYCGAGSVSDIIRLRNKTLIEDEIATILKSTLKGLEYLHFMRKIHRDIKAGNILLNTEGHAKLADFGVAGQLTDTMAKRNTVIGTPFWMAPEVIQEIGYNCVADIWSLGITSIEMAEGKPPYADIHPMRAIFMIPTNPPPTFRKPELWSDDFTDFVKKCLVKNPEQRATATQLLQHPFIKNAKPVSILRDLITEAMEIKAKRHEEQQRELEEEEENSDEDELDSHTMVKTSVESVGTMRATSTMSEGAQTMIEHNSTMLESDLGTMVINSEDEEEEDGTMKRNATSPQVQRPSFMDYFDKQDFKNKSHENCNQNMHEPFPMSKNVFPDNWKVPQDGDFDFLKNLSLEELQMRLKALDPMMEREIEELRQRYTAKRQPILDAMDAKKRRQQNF

[16] = biological target: Vascular endothelial growth factor receptor 3 (Homo sapiens) (UniProt P35916); experiment: Binding affinity to wild-type human partial length FLT4 (E821 to E1196 residues) expressed in Escherichia coli BL21 at 1 uM by Kinomescan method relative to control
[17] = biological target: Ephrin type-A receptor 3 (Homo sapiens) (UniProt P29320); experiment: Binding affinity to wild-type human partial length EPHA3 (D604 to K889 residues) expressed in Escherichia coli BL21 at 1 uM by Kinomescan method relative to control
[18] = system: Mast/stem cell growth factor receptor Kit (Homo sapiens), P10721 [V559D]; experiment: Binding affinity to human partial length KIT V559D mutant (Y545 to D952 residues) expressed in Escherichia coli BL21 at 1 uM by Kinomescan method relative to control
[19] = biological target: Phosphatidylinositol 3-kinase catalytic subunit type 3 (Homo sapiens) (UniProt Q8NEB9); experiment: Binding affinity to wild-type human partial length VPS34 (S282 to H879 residues) expressed in HEK293 cells at 1 uM by Kinomescan method relative to control; type: cell-based
Phosphatidylinositol 3-kinase catalytic subunit type 3 (Homo sapiens), sequence (Q8NEB9 whole entry, the tested form may be a part): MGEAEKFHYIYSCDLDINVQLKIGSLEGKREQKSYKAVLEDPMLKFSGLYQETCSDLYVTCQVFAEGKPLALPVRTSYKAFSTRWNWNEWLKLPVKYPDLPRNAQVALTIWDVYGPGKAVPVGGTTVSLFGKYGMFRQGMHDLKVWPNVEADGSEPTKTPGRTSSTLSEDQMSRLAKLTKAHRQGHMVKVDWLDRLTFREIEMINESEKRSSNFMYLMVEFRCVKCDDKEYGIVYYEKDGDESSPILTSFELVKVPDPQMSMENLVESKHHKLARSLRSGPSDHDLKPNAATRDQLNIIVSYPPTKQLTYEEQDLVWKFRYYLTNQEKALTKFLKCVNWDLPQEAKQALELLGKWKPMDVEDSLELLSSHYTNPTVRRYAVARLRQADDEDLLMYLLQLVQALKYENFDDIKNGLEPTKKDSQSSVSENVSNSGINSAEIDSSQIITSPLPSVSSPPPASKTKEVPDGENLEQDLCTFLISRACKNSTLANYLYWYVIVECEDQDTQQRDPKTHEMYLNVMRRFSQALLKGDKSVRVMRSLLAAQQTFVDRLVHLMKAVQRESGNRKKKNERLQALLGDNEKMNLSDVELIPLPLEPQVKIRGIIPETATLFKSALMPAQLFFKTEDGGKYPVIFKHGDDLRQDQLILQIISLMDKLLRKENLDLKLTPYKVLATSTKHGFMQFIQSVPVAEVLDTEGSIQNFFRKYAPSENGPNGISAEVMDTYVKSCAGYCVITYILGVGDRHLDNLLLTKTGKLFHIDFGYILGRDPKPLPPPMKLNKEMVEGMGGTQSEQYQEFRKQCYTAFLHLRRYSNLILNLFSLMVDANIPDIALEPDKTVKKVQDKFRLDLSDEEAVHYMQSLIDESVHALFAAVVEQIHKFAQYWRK

[20] = biological target: Cyclin-dependent kinase 7 (Homo sapiens) (UniProt P50613); experiment: Binding affinity to wild-type human full length CDK7 (M1 to L344 residues) expressed in HEK293 cells at 1 uM by Kinomescan method relative to control; type: cell-based; outline: as §2
Cyclin-dependent kinase 7 (Homo sapiens), sequence (P50613 whole entry, the tested form may be a part): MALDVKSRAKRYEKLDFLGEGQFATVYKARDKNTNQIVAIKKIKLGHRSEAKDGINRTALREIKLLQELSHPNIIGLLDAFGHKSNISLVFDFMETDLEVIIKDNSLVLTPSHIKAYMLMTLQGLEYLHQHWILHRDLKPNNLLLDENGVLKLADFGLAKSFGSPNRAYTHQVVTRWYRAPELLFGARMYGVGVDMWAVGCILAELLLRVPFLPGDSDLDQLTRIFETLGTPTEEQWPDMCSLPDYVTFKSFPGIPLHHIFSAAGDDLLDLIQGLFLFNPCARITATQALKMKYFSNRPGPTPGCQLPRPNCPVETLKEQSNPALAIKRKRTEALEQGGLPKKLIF

[21] = biological target: Mitogen-activated protein kinase kinase kinase 5 (Homo sapiens) (UniProt Q99683); experiment: Binding affinity to wild-type human partial length ASK1 (E648 to S964 residues) expressed in Escherichia coli BL21 at 1 uM by Kinomescan method relative to control; outline: as §1
[22] = biological target: Mitogen-activated protein kinase kinase kinase 7 (Homo sapiens) (UniProt O43318); experiment: Binding affinity to wild-type human partial length TAK1 (M1 to Q303 residues) expressed in HEK293 cells at 1 uM by Kinomescan method relative to control; type: cell-based
Mitogen-activated protein kinase kinase kinase 7 (Homo sapiens), sequence (O43318 whole entry, the tested form may be a part): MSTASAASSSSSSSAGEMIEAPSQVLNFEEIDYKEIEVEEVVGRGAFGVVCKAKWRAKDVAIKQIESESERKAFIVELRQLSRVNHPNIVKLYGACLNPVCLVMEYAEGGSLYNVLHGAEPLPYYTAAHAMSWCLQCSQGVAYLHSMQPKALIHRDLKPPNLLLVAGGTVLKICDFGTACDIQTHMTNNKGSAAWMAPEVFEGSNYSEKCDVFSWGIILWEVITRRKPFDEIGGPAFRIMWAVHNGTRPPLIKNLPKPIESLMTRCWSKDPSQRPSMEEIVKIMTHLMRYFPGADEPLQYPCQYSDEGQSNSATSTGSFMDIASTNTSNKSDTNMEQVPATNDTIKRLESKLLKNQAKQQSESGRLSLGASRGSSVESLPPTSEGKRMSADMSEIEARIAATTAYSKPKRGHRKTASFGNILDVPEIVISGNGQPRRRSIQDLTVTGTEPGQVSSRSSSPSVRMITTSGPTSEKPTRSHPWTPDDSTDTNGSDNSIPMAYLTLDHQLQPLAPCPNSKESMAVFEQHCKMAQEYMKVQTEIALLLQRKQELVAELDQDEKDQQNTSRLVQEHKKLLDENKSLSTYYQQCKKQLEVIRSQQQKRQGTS

[23] = biological target: AP2-associated protein kinase 1 (Homo sapiens) (UniProt Q2M2I8); experiment: Binding affinity to human wild-type AAK1 (G25 to L333 residues) expressed in Escherichia coli BL21 at 1 uM by Kinomescan method relative to control
[24] = biological target: Receptor-interacting serine/threonine-protein kinase 2 (Homo sapiens) (UniProt O43353); experiment: Binding affinity to wild-type human partial length RIPK2 (M1 to K310 residues) expressed in Escherichia coli BL21 at 1 uM by Kinomescan method relative to control

Interleukin-1 receptor-associated kinase 3 (Homo sapiens), sequence (Q9Y616 whole entry, the tested form may be a part): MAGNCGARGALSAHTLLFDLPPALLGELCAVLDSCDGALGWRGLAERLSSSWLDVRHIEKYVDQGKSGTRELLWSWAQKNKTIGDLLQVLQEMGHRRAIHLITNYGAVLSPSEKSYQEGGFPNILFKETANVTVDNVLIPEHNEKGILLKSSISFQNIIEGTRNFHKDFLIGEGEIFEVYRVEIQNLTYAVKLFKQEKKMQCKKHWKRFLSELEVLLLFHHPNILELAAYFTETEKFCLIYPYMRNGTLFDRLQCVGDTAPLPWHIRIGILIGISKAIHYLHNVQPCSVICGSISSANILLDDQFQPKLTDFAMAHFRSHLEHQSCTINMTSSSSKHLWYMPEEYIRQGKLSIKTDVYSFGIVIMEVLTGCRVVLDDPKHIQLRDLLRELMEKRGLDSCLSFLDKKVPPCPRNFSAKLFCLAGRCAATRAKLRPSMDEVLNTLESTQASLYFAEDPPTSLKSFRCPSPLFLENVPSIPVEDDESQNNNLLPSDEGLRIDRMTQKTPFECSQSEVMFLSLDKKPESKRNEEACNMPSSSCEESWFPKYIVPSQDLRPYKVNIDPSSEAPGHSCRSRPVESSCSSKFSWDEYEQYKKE

Compound | Activity [1] | Activity [2] | Activity [3] | Activity [4] | Activity [5] | Activity [6] | Activity [7] | Activity [8] | Activity [9] | Activity [10] | Activity (Aurora kinase B) | Activity [11] | Activity [12] | Activity [13] | Activity [14] | Activity [15] | Activity [16] | Activity [17] | Activity [18] | Activity [19] | further results
CCC(=O)Nc1ccc(C(=O)Nc2ccc(Nc3ncc4c(n3)N(C)c3ccc(C)cc3C(=O)N4C)cc2)cc1 | 89% | 100% | 100% | 86% | 100% | 62% | 100% | 85% | 98% | 100% | 1.9% | 100% | 61% | 70% | 89% | 70% | 89% | 99% | 94% | 100% | Activity [20]: 66%; Activity [21]: 99%; Activity [22]: 66%; Activity [23]: 100%; Activity [24]: 98%
C=CC(=O)Nc1ccc(C(=O)Nc2ccc(Nc3ncc4c(n3)N(C)c3ccc(C)cc3C(=O)N4C)cc2)cc1 | 98% | 99% | 94% | 67% | 90% | 84% | 100% | 85% | 96% | 99% | 1.8% | 80% | 100% | 100% | 73% | 100% | 98% | 100% | 97% | 99% | Activity [20]: 80%; Activity [21]: 100%; Activity [22]: 96%; Activity [23]: 99%; Activity [24]: 89%

Source: ChEMBL document CHEMBL4184148 (Bioorg Med Chem Lett, 2017)
